In data set [1] the test system is Mus musculus. Briefly: Toxicity in C3D2F1/J mouse allografted with mouse L1210 cells assessed as body weight change at 50 mg/kg, ip qd administered for 5 days measured on day 8 (reference value: 1.81 +/- 0.79 g). Type of data set: organism-based. The settings on record: in vivo, 120 h. Also noted: dose 50 mg/kg, route intraperitoneal.
The test system of data set [2] is Mus musculus. Put plainly: Toxicity in C3D2F1/J mouse allografted with mouse L1210 cells assessed as body weight change at 18.3 mg/kg, ip qd administered for 5 days measured on day 8 co-administered with 27 mg/kg prednisone (reference value: 1.81 +/- 0.79 g). In kind it is organism-based. The settings on record: in vivo, 120 h.
The subject of data set [3] is Mus musculus. Briefly: Toxicity in C3D2F1/J mouse allografted with mouse L1210 cells assessed as body weight change at 25 mg/kg, ip qd administered for 5 days measured on day 8 (reference value: 1.81 +/- 0.79 g). In kind it is organism-based. Also noted: dose 25 mg/kg, route intraperitoneal. The settings on record: in vivo, 120 h.
Data set [4] has as its system L1210. Briefly: Antitumor activity against mouse L1210 cells allografted in C3D2F1/J mouse assessed as median survival time at 25 mg/kg, ip qd administered for 5 days (reference value: 8 days). The settings on record: route intraperitoneal. Type of data set: functional.
Data set [5] has as its system L1210. Briefly: Antitumor activity against mouse L1210 cells allografted in C3D2F1/J mouse assessed as increase in life span at 25 mg/kg, ip qd administered for 5 days relative to control. In kind it is functional. The settings on record: 120 h, route intraperitoneal.
The subject of data set [6] is L1210. Briefly: Antitumor activity against mouse L1210 cells allografted in C3D2F1/J mouse assessed as median survival time at 50 mg/kg, ip qd administered for 5 days (reference value: 9 days). The settings on record: route intraperitoneal. Type of data set: functional.
Data set [7] has as its system L1210. Put plainly: Cytotoxicity against mouse L1210 cells assessed as growth inhibition measured at 72 hrs by trypan blue exclusion assay. Type of data set: functional. The settings on record: L1210, 72 h, read-out: ED50 (the source's name). The essentials:
(§1)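 L1210 mouse lymphoid leukemia cells seeded at 2–3 × 10⁵ cells/mL in RPMI 1640 + 10% fetal calf serum with compound (from Me2SO stock, final Me2SO 0.5%, compound 100 μM or lower). Viable cells counted by 0.05% Trypan blue exclusion in a hemocytometer at 24, 48, 72 h. Treated/untreated density ratio. ED50 at 72 h interpolated from response curves of three separate experiments.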

Data set [8] has as its system L1210. Briefly: Antitumor activity against mouse L1210 cells allografted in C3D2F1/J mouse assessed as increase in life span at 18.2 mg/kg, ip qd administered for 5 days relative to control. Type of data set: functional. The settings on record: 120 h, route intraperitoneal.
Data set [9] relates to Mus musculus. Briefly: Toxicity in C3D2F1/J mouse allografted with mouse L1210 cells assessed as body weight change at 18.2 mg/kg, ip qd administered for 5 days measured on day 8 (reference value: 1.81 +/- 0.79 g). Type of data set: organism-based. Further details: dose 18.2 mg/kg, route intraperitoneal. The settings on record: in vivo, 120 h.
Data set [10] concerns Mus musculus. Briefly: Toxicity in C3D2F1/J mouse allografted with mouse L1210 cells assessed as body weight change at 18.2 mg/kg, ip qd administered for 5 days measured on day 8 co-administered with 27 mg/kg prednisolone (reference value: 1.81 +/- 0.79 g). Type of data set: organism-based. The settings on record: in vivo, 120 h.
Data set [11] concerns L1210. Briefly: Antitumor activity against mouse L1210 cells allografted in C3D2F1/J mouse assessed as median survival time at 18.2 mg/kg, ip qd administered for 5 days (reference value: 10 days). Type of data set: functional. The settings on record: route intraperitoneal.
For data set [12], the system named is L1210. Briefly: Antitumor activity against mouse L1210 cells allografted in C3D2F1/J mouse assessed as median survival time at 18.2 mg/kg, ip qd administered for 5 days co-administered with 27 mg/kg prednisolone (reference value: 9 days). In kind it is functional.
Data set [13] has as its system L1210. Put plainly: Antitumor activity against mouse L1210 cells allografted in C3D2F1/J mouse assessed as median survival time at 18.3 mg/kg, ip qd administered for 5 days co-administered with 27 mg/kg prednisone (reference value: 9 days). In kind it is functional.
For data set [14], the system named is L1210. Briefly: Antitumor activity against mouse L1210 cells allografted in C3D2F1/J mouse assessed as increase in life span at 18.2 mg/kg, ip qd administered for 5 days co-administered with 27 mg/kg prednisolone relative to control. Type of data set: functional.
Data set [15] concerns L1210. Put plainly: Antitumor activity against mouse L1210 cells allografted in C3D2F1/J mouse assessed as increase in life span at 18.3 mg/kg, ip qd administered for 5 days co-administered with 27 mg/kg prednisone relative to control. Type of data set: functional.
Data set [16] relates to L1210. Put plainly: Antitumor activity against mouse L1210 cells allografted in C3D2F1/J mouse assessed as increase in life span at 50 mg/kg, ip qd administered for 5 days relative to control. The settings on record: 120 h, route intraperitoneal. In kind it is functional.
Data set [17] has as its system Mus musculus. Briefly: Toxicity in C3D2F1/J mouse allografted with mouse L1210 cells assessed as body weight change at 27 mg/kg, ip qd administered for 5 days measured on day 8 (reference value: 1.81 +/- 0.79 g). Also noted: dose 27 mg/kg, route intraperitoneal. The settings on record: in vivo, 120 h. In kind it is organism-based.
The test system of data set [18] is L1210. Briefly: Antitumor activity against mouse L1210 cells allografted in C3D2F1/J mouse assessed as median survival time at 27 mg/kg, ip qd administered for 5 days (reference value: 10 days). The settings on record: route intraperitoneal. In kind it is functional.
Data set [19] concerns L1210. Briefly: Antitumor activity against mouse L1210 cells allografted in C3D2F1/J mouse assessed as increase in life span at 27 mg/kg, ip qd administered for 5 days relative to control. The settings on record: 120 h, route intraperitoneal. In kind it is functional.
The subject of data set [20] is L1210. Briefly: Antitumor activity against mouse L1210 cells allografted in C3D2F1/J mouse assessed as increase in life span at 24.2 mg/kg, ip qd administered for 5 days relative to control. Type of data set: functional. The settings on record: 120 h, route intraperitoneal.
Data set [21] relates to L1210. Briefly: Antitumor activity against mouse L1210 cells allografted in C3D2F1/J mouse assessed as median survival time at 24.2 mg/kg, ip qd administered for 5 days (reference value: 10 days). Type of data set: functional. The settings on record: route intraperitoneal.
For data set [22], the system named is L1210. Briefly: Cytotoxicity against mouse L1210 cells assessed as growth inhibition measured at 72 hrs in presence of 100 uM prednisolone by trypan blue exclusion assay. The settings on record: L1210, 72 h, read-out: ED50 (the source's name). In kind it is functional. The gist of the method: as §1
Data set [23] concerns Mus musculus. Briefly: Toxicity in C3D2F1/J mouse allografted with mouse L1210 cells assessed as body weight change at 24.2 mg/kg, ip qd administered for 5 days measured on day 8 (reference value: 1.81 +/- 0.79 g). In kind it is organism-based. Further details: dose 24.2 mg/kg, route intraperitoneal. The settings on record: in vivo, 120 h.
Data set [24] relates to L1210. Put plainly: Cytotoxicity against mouse L1210 cells assessed as growth inhibition measured at 72 hrs in presence of 5 uM prednisolone by trypan blue exclusion assay. Type of data set: functional. The settings on record: L1210, 72 h, read-out: ED50 (the source's name). The essentials: as §1

For `Nc1ccn([C@@H]2O[C@H](CO)[C@@H](O)[C@@H]2O)c(=O)n1` [CYTARABINE], the Activity in the data set with Mus musculus [1] is -4.2 g; with Mus musculus [2], -1.25 g; with Mus musculus [3] it was -3.8 g; in the data set with Mus musculus [9] it was -3.64 g; in the data set on Mus musculus [10] it was -2.46 g. Also, the MST is 9.5 days in the data set on L1210 [4]; 10 days in the data set with L1210 [6]; 14.5 days in the data set with L1210 [11]; 14 days in the data set on L1210 [12]; 13 days with L1210 [13]. The ILS at 25 mg/kg in the data set on L1210 [5] was determined as 18.8%. The EC50 in the data set with L1210 [7] was 100 nM. Besides, the ILS at 18.2 mg/kg with L1210 [8] was determined as 45%. In addition, the ILS with L1210 [14] came to 40%; in the data set with L1210 [15] it was 44%. Also, the ILS at 50 mg/kg in the data set on L1210 [16] was determined as 11.1%.
With `C[C@]12C=CC(=O)C=C1CC[C@@H]1[C@@H]2C(=O)C[C@@]2(C)[C@H]1CC[C@]2(O)C(=O)CO` [PREDNISONE], in the data set with Mus musculus [17], the Activity is given as -1.01 g. Also, in the data set with L1210 [7], the EC50 is more than 100000 nM. For the same compound, the MST in the data set on L1210 [18] stood at 9.5 days. In the data set on L1210 [19], the ILS at 27 mg/kg was -5%.
With `Nc1ccn([C@@H]2O[C@H](COP(=O)(O)O)[C@@H](O)[C@@H]2O)c(=O)n1` [CYTARABINE 5'-PHOSPHATE], in the data set with L1210 [20], the ILS at 24.2 mg/kg came to 65%. Also, the Activity with Mus musculus [1] is reported as -4.32 g; in the data set on Mus musculus [23], -3.52 g. Besides, the MST in the data set with L1210 [21] was 16.5 days; in the data set with L1210 [6] it was 9 days. In addition, the EC50 came to 5 nM in the data set on L1210 [22], 50 nM in the data set with L1210 [7] and 10 nM in the data set on L1210 [24]. The ILS at 50 mg/kg in the data set with L1210 [16] was 0%.

The values above are taken from ChEMBL document CHEMBL3244344, “Nucleoside conjugates as potential antitumor agents. 2. Synthesis and biological activity of 1-(beta-D-arabinofuranosyl)cytosine conjugates of prednisolone and prednisone” (J Med Chem, 1979).
